NadD block: blocks S. aureus nicotinate mononucleotide adenylyltransferase. purified NadD enzyme, colorimetric absorbance read-out. inhibition, % at 20 µM. 360,000 compounds, 0.78% hits; in the data active = inhibition above about 26%
TPT1 inh: C. albicans TPT1 enzyme inhibition; recombinant caTPT1, FP RNA substrate dephosphorylation; inhibition, % at 5 µM; 300,000 compounds, 0.81% hits; AID 1962;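 active = inhibition above the mean of all tested compounds plus 3 SD, set per screening campaign, cut at about 24% in these data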;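 also: plate controls were DMSO alone for no effect and ferristatin control at 100 nM for full effect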
HNF4A DNA FP: change in binding of human HNF4 alpha to DNA. 360,000 compounds, 0.3% hits. P41235. activity change, % at 10 µM. HNF4a-FITC DNA binding, fluorescence polarization, 1 h; in the data active = activity change above about 30%, passing the limit was not always enough
CSN deneddyl inh: inhibitors of human CSN-mediated cullin deneddylation; Purified CSN, SCF-Nedd8-OG deneddylation, fluorescence polarization; 360,000 compounds, 0.38% hits; inhibition, % at 12.5 µM;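 active = pattern-corrected inhibition above about 35%, with an unprinted fluorescence ratio check between 0.5 and 1.5, limit read from the data, passing the limit was not always enough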;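 also: 0% = enzyme with substrate and 100% = substrate without enzyme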
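Schedule: reaction 90 min, room temperature / Assay system: HEK293T-derived human Csn5 enzyme / Input: Csn5 at 0.24 nM final / Measure: inhibition of Csn5 cleavage, % / Control set: substrate-only high control, full reaction low control / Technique: fluorescence polarization of the substrate / Buffer or medium: Tris/NaCl/DTT buffer, pH 7.5 / Reagent: SCFSkp2-Nedd8OG substrate at 10 nM final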
PP1 inh: blocks human PP1-alpha phosphatase, a PP5 counter-screen; 320,000 compounds, 0.9% hits; inhibition, % at 6.7 µM; P62136; AID 2235; purified PP1alpha, OMFP fluorescence;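 active = inhibition above the mean inhibition of all tested compounds plus 3 SD, computed separately for each screening campaign, cut at about 15% in these data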
Rpn11 inh: Rpn11 (human) deubiquitinase inhibition; AID 588493; O00487; human 26S proteasome, Ub4-pepOG fluorescence polarization; 20S core pre-blocked with epoxomicin; inhibition, % at 20 µM; 360,000 compounds, 0.59% hits;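 active = inhibition at 20 µM, scaled to each plate's controls, above about 33%, limit read from the data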
Rpn11 confirm: Rpn11 inhibition confirmation, single concentration; shares compounds with Rpn11 inh; purified human 26S proteasome, Ub4-pepOG fluorescence polarization; proteasome pretreated with epoxomicin; inhibition, % at 20 µM; 1,900 compounds, 29% hits; AID 602318
MMP-2 counter-1: MMP-2 (human) inhibition counter-screen; shares compounds with Rpn11 inh; recombinant MMP-2, FRET peptide cleavage fluorescence; inhibition, % at 20 µM; 1,900 compounds, 4% hits; AID 602330;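 also: human MMP-2 activated beforehand with APMA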
Thrombin inh: counter-screen for RPN11 inhibitors: inhibition of bovine thrombin; bovine thrombin cleavage of Ub4-pepOG, fluorescence polarization; inhibition, % at 20 µM; shares compounds with Rpn11 inh; AID 602333; 1,900 compounds, 13% hits;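 active = mean inhibition at least 40% at 20 µM, or signal 3 deviations below plate average, so some actives read negative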;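 also: plate controls were thrombin with DMSO for no effect and buffer wells lacking thrombin for full effect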
Target sequence (P00735 whole entry, looked up): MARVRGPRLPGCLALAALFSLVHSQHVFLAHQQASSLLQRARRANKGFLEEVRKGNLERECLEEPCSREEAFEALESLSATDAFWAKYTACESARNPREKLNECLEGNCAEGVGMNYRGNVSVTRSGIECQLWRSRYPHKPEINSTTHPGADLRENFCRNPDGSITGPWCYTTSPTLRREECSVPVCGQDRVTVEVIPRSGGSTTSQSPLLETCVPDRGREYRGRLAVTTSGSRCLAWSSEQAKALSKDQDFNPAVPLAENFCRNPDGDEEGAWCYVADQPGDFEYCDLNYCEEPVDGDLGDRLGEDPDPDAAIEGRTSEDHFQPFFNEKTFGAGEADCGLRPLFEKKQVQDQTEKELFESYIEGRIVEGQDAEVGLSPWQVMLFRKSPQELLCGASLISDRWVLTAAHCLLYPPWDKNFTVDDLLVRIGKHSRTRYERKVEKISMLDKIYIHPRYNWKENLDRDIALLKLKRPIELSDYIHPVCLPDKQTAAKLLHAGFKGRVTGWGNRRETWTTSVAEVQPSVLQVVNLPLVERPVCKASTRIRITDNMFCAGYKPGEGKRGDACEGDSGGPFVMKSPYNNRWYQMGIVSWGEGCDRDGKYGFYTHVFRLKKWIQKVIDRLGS
NadD inh conf: confirmation of Staphylococcus aureus NadD inhibitors; purified S. aureus NadD, colorimetric enzyme assay; shares compounds with NadD block; inhibition, % at 20 µM; 2,000 compounds, 13% hits; in the data active = inhibition mostly above about 42%, no sharp cut-off; inactive = mostly below about 42%
CSN deneddyl val: Csn5 (human) deneddylation inhibition, single-concentration validation; inhibition, % at 16.6 µM; Csn5 deneddylation of SCF-Nedd8OG, fluorescence polarization, 90 min; shares compounds with CSN deneddyl inh; 540 compounds, 62% hits; in the data active = inhibition above about 50%;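 also: 0% = DMSO with enzyme and 100% = no enzyme wells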
MMP-2 counter-2: counter-screen for CSN deneddylation inhibitors: human MMP-2 inhibition | shares compounds with CSN deneddyl inh | recombinant MMP-2, FRET substrate fluorescence, 60 min | inhibition, % at 16.6 µM | 540 compounds, 33% hits;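 active = corrected plate-normalized z-score of 5 or more, or -5 or less, or inhibition of 15% or more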;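 also: plate controls were DMSO wells with enzyme for no effect and buffer wells lacking MMP-2 for full effect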
Thrombin cntr: thrombin (bovine) inhibition, counter-screen for CSN hits; shares compounds with CSN deneddyl inh; bovine thrombin cleavage of Ub4-pepOG, fluorescence polarization; inhibition, % at 16.6 µM; 540 compounds, 49% hits; AID 720656;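 active = inhibition at or above a set limit, with a fluorescence interference ratio between 0.5 and a set maximum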
HNF4a DNA conf: change in binding of human HNF4 alpha to DNA, retest; shares compounds with HNF4A DNA FP; HNF4A-FITC DNA binding, fluorescence polarization, 1 h; activity change, % at 12.5 µM; 210 compounds, 99% hits; AID 1224897; call rule not given here
Active calls of the source: *; / = no result shown. The list is not random: actives were taken first. Their share in the collection is about 2.7%. Rule as the data show it, unless noted: active = inhibition above about 40%; inactive = the rest.

SMILES | NadD block | TPT1 inh | HNF4A DNA FP | CSN deneddyl inh | PP1 inh | Rpn11 inh | others
Cn1ncnc2c(=O)n(C)c(=O)nc1-2 | 0.7 | 3.1 | 111.7 | 74.1* | 38.4* | 16.6 | CSN deneddyl val=-21.3;MMP-2 counter-2=-6.8;Thrombin cntr=-37.0
Cc1ccc2c(c1Cl)NC(C(=O)O)C1CC(Sc3ccccc3[N+](=O)[O-])C(Cl)C21 (centres undefined) | 35.7* | -2.1 | -24.6 | 10.0 | 2.3 | 7.0 | NadD inh conf=31.1
CCCOC(=O)C1C2CCC(O2)C1C(=O)O (centres undefined) | 4.9 | / | -6.2 | -0.9 | / | 1.1
O=c1[nH]c2ccccc2n1C1CCN(C(c2ccccc2)c2nnnn2-c2ccc3c(c2)OCCO3)CC1 (centres undefined) | 31.2* | / | 4.4 | 4.8 | / | 18.2 | NadD inh conf=9.0
CC(C)c1ccc(-n2c(O)c(/C=N/NC(=O)c3ccccc3O)c(=O)[nH]c2=S)cc1 | 7.4 | 9.2 | 9.2 | 5.2 | 10.0 | 48.4* | Rpn11 confirm=53.1*;MMP-2 counter-1=36.2;Thrombin inh=0.3
C=C1[C@@H](OC(C)=O)[C@]23C[C@@H]1[C@@H](OC(C)=O)CC2[C@]12C4C[C@H]3[C@H]1N(CC)C[C@]4(C)CC[C@@H]2O (some centres undefined) | 5.6 | 0.8 | 0.1 | 0.7 | -3.4 | -0.7
O=C1NCN(c2ccccc2)C12CCN(C(c1cccc3ccccc13)c1nnnn1-c1ccc3c(c1)OCCO3)CC2 (centres undefined) | 31.2* | / | -0.3 | 2.0 | / | 5.9 | NadD inh conf=19.1
O=c1ccc2cc3ccoc3c(O)c2o1 | 5.4 | / | 1.5 | 6.5 | / | 5.6
CSc1nc(N)c(N=Nc2ccc([As](=O)(O)O)cc2)c(=O)[nH]1 | -0.2 | -1.3 | 4.3 | 3.8 | 6.3 | -37.4
COc1ccc2c(c1)[C@@]13CCC=C[C@H]1[C@@H](C2)NCC3 | -0.8 | -0.2 | -3.8 | -2.2 | -3.4 | 2.7
CCOc1ccc(N=Cc2c(O)n(CCc3ccc(OC)c(OC)c3)c(=O)[nH]c2=O)cc1 | -11.9 | 3.0 | 11.2 | 29.1 | -2.0 | 18.7
C=CCn1c(O)c(C(C)=NCCC2=CCCCC2)c(=O)[nH]c1=O | 6.5 | -1.8 | 1.3 | 0.1 | 0.6 | 2.4
OCCCCO | -2.7 | / | 0.0 | 0.2 | -1.4 | -4.5
O=c1[nH]c2ccccc2n1C1CCN(C(c2ccccc2OC(F)(F)F)c2nnnn2-c2ccc3c(c2)OCCO3)CC1 (centres undefined) | 28.9* | / | 2.9 | -0.8 | / | 3.4 | NadD inh conf=10.7
O=C(Cc1ccccc1)OCC(=O)N1CCN(S(=O)(=O)c2ccc(Cl)cc2)CC1 | -7.1 | 2.2 | -0.2 | 5.0 | -5.1 | -8.0
CC1=C(O)C(=O)C=C2C1=CC=C1C2(C)CCC2(C)C3CC(C)(C(=O)O)CCC3(C)CCC12C (centres undefined) | 46.7* | / | -6.6 | 42.0* | / | 12.3 | MMP-2 counter-2=9.6;Thrombin cntr=-1.0
COC(=O)C1=C(c2ccc3ccccc3c2)C[C@@H]2CC[C@H]1N2C(=O)NCCNC(C)=O | -1.3 | / | -3.6 | -1.2 | -3.8 | 4.7
O=c1[nH]c(O)c(N=Nc2ccc3c(c2)OCCO3)c(=O)[nH]1 | -0.9 | 1.3 | 17.3 | -3.5 | 1.7 | 54.9* | Rpn11 confirm=35.2;MMP-2 counter-1=-22.2;Thrombin inh=22.2
CCCCn1c(NS(=O)(=O)c2ccccc2)c(C(=O)OCC)c2nc3ccccc3nc21 | 16.0 | 2.2 | 1.2 | 62.6* | 4.1 | 8.3 | CSN deneddyl val=103.0*;MMP-2 counter-2=6.7;Thrombin cntr=-32.0
O=c1c2ccccc2nc(-c2ccco2)n1-c1nccs1 | 2.5 | 0.0 | 1.9 | -1.9 | 0.4 | 49.9* | Rpn11 confirm=-11.7;MMP-2 counter-1=-27.9;Thrombin inh=-6.2
N#Cc1ccccc1OCC(=O)N1CCN(CC(=O)Nc2ccc(F)cc2)CC1 | 1.7 | / | 1.6 | 2.2 | / | -4.3
O=C1NCN(c2ccccc2)C12CCN(C(c1cccc3ccccc13)c1nnnn1Cc1ccccc1)CC2 (centres undefined) | 31.8* | / | 2.8 | -5.7 | / | 2.3 | NadD inh conf=18.2
Clc1ccc(Cn2ccnc2)cn1 | 0.8 | 2.2 | -2.2 | 1.1 | 6.3 | -0.6
CCCCN1C(=O)/C(=C/C=C/c2ccco2)C(=O)NC1=S | 3.6 | / | 37.6* | 89.0* | / | 145.8* | Rpn11 confirm=155.0*;MMP-2 counter-1=46.6*;Thrombin inh=142.8*;CSN deneddyl val=-60.0;MMP-2 counter-2=-5.0;Thrombin cntr=67.0*
CCCCCCn1c(=O)c(C(=O)Nc2c(C)n(C)n(-c3ccccc3)c2=O)c(O)c2ccccc21 | 32.1* | 0.0 | -1.6 | 1.6 | -4.9 | 9.3 | NadD inh conf=7.2
SMILES | NadD block | TPT1 inh | HNF4A DNA FP | CSN deneddyl inh | PP1 inh | Rpn11 inh | others
Cc1ccccc1N1CCN(Cc2ccc3c(c2)OCO3)CC1 | -2.0 | -0.1 | 0.2 | -2.0 | 3.4 | 4.9
CCCCC(=O)N/N=C/c1c(O)n(C2CC2)c(=S)[nH]c1=O | -3.9 | -1.0 | -3.1 | -3.0 | 0.7 | 0.2
CO[C@@H]1C=CC23c4cc5c(cc4CO[C@]2(O)CN(C)[C@H]3C1)OCO5 (some centres undefined) | 2.2 | / | -1.1 | -2.1 | / | 1.3
COc1ccc(N2C(=O)/C(=C/c3ccc(C)o3)C(=O)NC2=S)c(OC)c1 | -1.5 | 19.3 | 4.8 | 31.8 | -1.2 | 51.0* | Rpn11 confirm=9.4;MMP-2 counter-1=33.3;Thrombin inh=40.3*
O=c1[nH]c(=S)[nH]c(O)c1N=Nc1ccc2c(c1)OCO2 | -7.9 | 9.8 | 42.0* | 13.4 | -1.3 | 46.5* | Rpn11 confirm=17.2;MMP-2 counter-1=31.7;Thrombin inh=11.2;HNF4a DNA conf=45.7*
c1cc2c(cc1[C@H]1OCC3C1CO[C@@H]3c1ccc3c(c1)OCO3)OCO2 (some centres undefined) | -5.1 | / | -0.8 | -0.3 | / | -6.1

Assay outcomes from PubChem.
